Data published in ChEMBL document CHEMBL1124476, “1-(2-aminoethyl)-6-aryl-4H- [1,2,4]triazolo[4,3-a][1,4]benzodiazepines with diuretic and natriuretic activity” (J Med Chem, 1989).

Assays:
[1] = organism: Rattus norvegicus; assay: […]; format: ADME, organism-based, Urine; set-up: dose 3 mg/kg, route oral; conditions: in vivo, po, 3 mg/kg
Outline: (§1)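 Male Sprague-Dawley rats, about 160 g, fasted 24 h and water withheld 1 1/2 h beforehand; food and water withheld during the test. Dosing by gavage with 25 mL/kg 0.9% saline containing 0.5% (carboxymethyl)cellulose, agent dissolved or suspended. Three cages of two rats each per dose, held in metabolism cages. Urine collected over 5 h. Volume given in mL, Na+ in mequiv. Significance versus control at P < 0.05.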

[2] = tested on: Rattus norvegicus; assay: Mean excretion of chloride in conscious rats at a dose of 1.0 mg/kg given orally; format: ADME, organism-based; set-up: dose 1 mg/kg, route oral; conditions: in vivo, po
Outline: (§2)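 Secondary dose-response in male Sprague-Dawley rats (~160 g), fasted and hydrated as in the primary screen. Oral gavage at 0.3-100 mg/kg in 25 mL/kg saline/0.5% CMC, three cages of two rats per dose. Urine collected 5 h; Na, K, Cl, HCO3 measured. Values are mean excretion (mequiv), compared with controls at P < 0.05.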

[3] = tested on: Rattus norvegicus; assay: Mean excretion of potassium in conscious rats at a dose of 1.0 mg/kg given orally; format: ADME, organism-based; set-up: dose 1 mg/kg, route oral; conditions: in vivo, po; outline: as §2
[4] = tested on: Rattus norvegicus; assay: Mean excretion of potassium in conscious rats at a dose of 3.0 mg/kg given orally; format: ADME, organism-based; set-up: dose 3 mg/kg, route oral; conditions: in vivo, po; outline: as §2
[5] = tested on: Rattus norvegicus; assay: Mean excretion of sodium in conscious rats at a dose of 3.0 mg/kg given orally; format: ADME, organism-based; set-up: dose 3 mg/kg, route oral; conditions: in vivo, po; outline: as §1
[6] = tested on: Rattus norvegicus; assay: Mean excretion of chloride in conscious rats at a dose of 10 mg/kg given orally; format: ADME, organism-based; set-up: dose 10 mg/kg, route oral; conditions: in vivo, po; outline: as §2
[7] = tested on: Rattus norvegicus; assay: Mean excretion of chloride in conscious rats at a dose of 3.0 mg/kg given orally; format: ADME, organism-based; set-up: dose 3 mg/kg, route oral; conditions: in vivo, po; outline: as §2
[8] = tested on: Rattus norvegicus; assay: Mean excretion of potassium in conscious rats at a dose of 30 mg/kg given orally; format: ADME, organism-based; set-up: dose 30 mg/kg, route oral; conditions: in vivo, po; outline: as §2
[9] = Diuretic activity at 40 mg/kg (screening dose 84.7 umol/kg) in […] in a one stage experiment; T/C = urine vol of treated rats / urine vol of control rats; format: functional
Outline: (§3)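 40 mg/kg given by gavage in 25 mL/kg 0.9% saline with 0.5% (carboxymethyl)cellulose. Four rats per agent, two per metabolism cage; 20 controls; 5 h urine. T/C = treated/control urine volume. Stage-1 T/C of 1.66 or more leads to stage 2; product T/C1·T/C2 of 3.34 or more counts as active.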

[10] = tested on: Rattus norvegicus; assay: Mean excretion of sodium in conscious rats at a dose of 10 mg/kg given orally; format: ADME, organism-based; set-up: dose 10 mg/kg, route oral; conditions: in vivo, po; outline: as §1
[11] = tested on: Rattus norvegicus; assay: Mean excretion of potassium in conscious rats at a dose of 100 mg/kg given orally; format: ADME, organism-based; set-up: dose 100 mg/kg, route oral; conditions: in vivo, po; outline: as §2
[12] = organism: Rattus norvegicus; assay: […]; format: ADME, organism-based, Urine; set-up: dose 1 mg/kg, route oral; conditions: in vivo, po, 1 mg/kg
Outline: (§4)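 Dose-response test in male Sprague-Dawley rats of about 160 g, fasted 24 h, with water withheld 1½ h before and during the test. Each rat got a single gavage of 25 mL/kg 0.9% saline with 0.5% carboxymethylcellulose carrying the agent (0.3–100 mg/kg range). Rats were housed two per metabolism cage, and urine was collected for 5 h. Mean urine volume (mL) was compared with controls (P < 0.05).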

[13] = organism: Rattus norvegicus; assay: […]; format: ADME, organism-based, Urine; set-up: dose 0.3 mg/kg, route oral; conditions: in vivo, po, 0.3 mg/kg; outline: as §4
[14] = tested on: Rattus norvegicus; assay: Mean excretion of […] in conscious rats at a dose of 1.0 mg/kg given orally; format: ADME, organism-based; set-up: dose 1 mg/kg, route oral; conditions: in vivo, po; outline: as §1
[15] = tested on: Rattus norvegicus; assay: Mean excretion of sodium in conscious rats at a dose of 0.3 mg/kg given orally; format: ADME, organism-based; set-up: dose 0.3 mg/kg, route oral; conditions: in vivo, po; outline: as §1
[16] = tested on: Rattus norvegicus; assay: Mean excretion of potassium in conscious rats at a dose of 10 mg/kg given orally; format: ADME, organism-based; set-up: dose 10 mg/kg, route oral; conditions: in vivo, po; outline: as §2
[17] = tested on: Rattus norvegicus; assay: Mean excretion of Cl- in conscious rats at a dose of 0.3 mg/kg given orally; format: ADME, organism-based, Urine; set-up: dose 0.3 mg/kg, route oral; conditions: in vivo, po; outline: as §4
[18] = Diuretic activity at 40 mg/kg (screening dose-84.7 umol/kg) in […] in a two stage experiment; T/C1.2 = urine vol of treated rats / urine vol of control rats; format: functional; outline: as §3
[19] = organism: Rattus norvegicus; assay: […]; format: ADME, organism-based, Urine; set-up: dose 10 mg/kg, route oral; conditions: in vivo, po, 10 mg/kg; outline: as §1
[20] = tested on: Rattus norvegicus; assay: Mean excretion of chloride in conscious rats at a dose of 30 mg/kg given orally; format: ADME, organism-based; set-up: dose 30 mg/kg, route oral; conditions: in vivo, po; outline: as §2
[21] = tested on: Rattus norvegicus; assay: Mean excretion of potassium in conscious rats at a dose of 0.3 mg/kg given orally; format: ADME, organism-based; set-up: dose 0.3 mg/kg, route oral; conditions: in vivo, po; outline: as §2
[22] = tested on: Rattus norvegicus; assay: Mean excretion of chloride in conscious rats at a dose of 100 mg/kg given orally; format: ADME, organism-based; set-up: dose 100 mg/kg, route oral; conditions: in vivo, po; outline: as §2
[23] = tested on: Rattus norvegicus; assay: Mean excretion of sodium in conscious rats at a dose of 30 mg/kg given orally; format: ADME, organism-based; set-up: dose 30 mg/kg, route oral; conditions: in vivo, po; outline: as §1
[24] = organism: Rattus norvegicus; assay: […]; format: ADME, organism-based, Urine; set-up: dose 30 mg/kg, route oral; conditions: in vivo, po, 30 mg/kg; outline: as §1
[25] = organism: Rattus norvegicus; assay: […]; format: ADME, organism-based, Urine; set-up: dose 100 mg/kg, route oral; conditions: in vivo, po, 100 mg/kg; outline: as §1
[26] = tested on: Rattus norvegicus; assay: Mean excretion of sodium in conscious rats at a dose of 100 mg/kg given orally; format: ADME, organism-based; set-up: dose 100 mg/kg, route oral; conditions: in vivo, po; outline: as §1
[27] = Diuretic activity at 40 mg/kg (screening dose-94.6 umol/kg) in […] in a one stage experiment; T/C = urine vol of treated rats / urine vol of control rats; format: functional; outline: as §3
[28] = Diuretic activity at 40 mg/kg (screening dose 84 umol/kg) in […] in a one stage experiment; T/C = urine vol of treated rats / urine vol of control rats; format: functional; outline: as §3
[29] = Diuretic activity at 40 mg/kg (screening dose-97.3 umol/kg) in […] in a one stage experiment; T/C = urine vol of treated rats / urine vol of control rats; format: functional; outline: as §3
[30] = Diuretic activity at 40 mg/kg (screening dose-97.3 umol/kg) in […] in a two stage experiment; T/C1.2 = urine vol of treated rats / urine vol of control rats; format: functional; outline: as §3
[31] = Diuretic activity at 40 mg/kg (screening dose-75 umol/kg) in […] in a two stage experiment; T/C1.2 = urine vol of treated rats / urine vol of control rats; format: functional; outline: as §3
[32] = Diuretic activity at 40 mg/kg (screening dose-75 umol/kg) in […] in a one stage experiment; T/C = urine vol of treated rats / urine vol of control rats; format: functional; outline: as §3

| SMILES | Mean urine volume [1] [mL] | Mean excretion of Cl- [2] [m equiv] | Mean excretion of K+ [3] [m equiv] | Mean excretion of K+ [4] [m equiv] | Mean excretion of Na+ [5] [m equiv] | Mean excretion of Cl- [6] [m equiv] | Mean excretion of Cl- [7] [m equiv] | Mean excretion of K+ [8] [m equiv] | Mean excretion of Na+ [10] [m equiv] | Mean excretion of K+ [11] [m equiv] | Mean urine volume [12] [mL] | Mean urine volume [13] [mL] | Mean excretion of Na+ [14] [m equiv] | Mean excretion of Na+ [15] [m equiv] | Mean excretion of K+ [16] [m equiv] | Mean excretion of Cl- [17] [m equiv] | Mean urine volume [19] [mL] | Mean excretion of Cl- [20] [m equiv] | Mean excretion of K+ [21] [m equiv] | Mean excretion of Cl- [22] [m equiv] | other results |
| --- | --- | --- | --- | --- | --- | --- | --- | --- | --- | --- | --- | --- | --- | --- | --- | --- | --- | --- | --- | --- | --- |
| CN(C)CC(c1ccccc1Cl)c1nnc2n1-c1ccc(Cl)cc1C(c1ccccc1)=NC2 (stereo not given) | 4.67 | 0.93 | 0.24 | 0.22 | 0.81 | 1.13 | 0.84 | 0.16 | 1.03 | 0.22 | 4.54 | 5.36 | 0.93 | 1 | 0.21 | 1.08 | 5.37 | 1.21 | 0.25 | 1.69 | T/C 1 [9]: 1.67; T/C 1.2 [18]: 3.77; Mean excretion of Na+ [23]: 1.22 m equiv; Mean urine volume [24]: 6.73 mL; Mean urine volume [25]: 9.85 mL; Mean excretion of Na+ [26]: 1.76 m equiv |
| CN(C)CC(CN(C)C)c1nnc2n1-c1ccc(Cl)cc1C(c1ccccc1)=NC2 |  |  |  |  |  |  |  |  |  |  |  |  |  |  |  |  |  |  |  |  | T/C 1 [27]: 1.22 |
| CN(C)CC(c1ccc(Cl)cc1)c1nnc2n1-c1ccc(Cl)cc1C(c1ccccc1)=NC2 (stereo not given) |  |  |  |  |  |  |  |  |  |  |  |  |  |  |  |  |  |  |  |  | T/C 1 [28]: 0.9 |
| CN(C)CCc1nnc2n1-c1ccc(Br)cc1C(c1ccccn1)=NC2 | 5.53 | 0.7 | 0.32 | 0.39 | 0.79 | 0.81 | 0.84 | 0.37 | 0.77 | 0.41 | 4.69 | 5.94 | 0.6 | 0.74 | 0.33 | 0.81 | 5.63 | 1.05 | 0.38 | 1.21 | T/C 1 [29]: 1.75; T/C 1.2 [30]: 3.46; Mean excretion of Na+ [23]: 1.03 m equiv; Mean urine volume [24]: 8.05 mL; Mean urine volume [25]: 11.02 mL; Mean excretion of Na+ [26]: 1.26 m equiv |
| CN(C)CC(c1ccccc1)c1nnc2n1-c1ccc(I)cc1C(c1ccccc1)=NC2 (stereo not given) | 4.86 | 0.7 | 0.25 | 0.23 | 0.66 | 1.5 | 0.76 | 0.24 | 1.64 | 0.24 | 4.8 | 5.09 | 0.65 | 0.75 | 0.19 | 0.8 | 10.8 | 1.73 | 0.18 | 1.82 | T/C 1.2 [31]: 9.39; Mean excretion of Na+ [23]: 1.98 m equiv; T/C 1 [32]: 3.26; Mean urine volume [24]: 12.9 mL; Mean urine volume [25]: 14.57 mL; Mean excretion of Na+ [26]: 2.09 m equiv |
